Measured values as given in ChEMBL document CHEMBL3414514, “Synthesis and pharmacological evaluation of novel bisindole derivatives bearing oximes moiety: identification of novel proapoptotic agents” (Eur J Med Chem, 2015).
pIC50: −log10 of the molar value. Calls of active or inactive are those of the source. No cut-off for these calls is given here.

What was measured:
T-24 [1] = assay: Induction of apoptosis in human T24 cells assessed as necrotic cells at 10 uM after 24 hrs by annexin-V-FITC/propidium iodide staining-based flow cytometry (reference value: 1.66%); format: functional
[2] = Induction of apoptosis in human T24 cells assessed as tp53 upregulation after 24 hrs by qRT-PCR analysis; format: functional, cell-based; conditions: T-24
[3] = Cell cycle arrest in human T24 cells assessed as increase in p53 level after 24 hrs by Western blotting analysis; format: functional, cell-based; conditions: T-24
Procedure, shortened: (§1)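 T24 cells treated at […] for 24 h and lysed in ice-cold RIPA buffer with protease inhibitors and NaF. Protein measured by Bradford; 30 micrograms per lane run on 12% SDS-PAGE and transferred to PVDF. Blocked 2 h at room temperature, primary antibody overnight at 4 C, HRP secondary (1:2000) 1 h, chemiluminescence detection.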

[4] = Cell cycle arrest in human T24 cells assessed as accumulation at S phase at 20 uM after 48 hrs by Rnase A/propidium iodide staining-based flow cytometry (reference value: 62%); format: functional; conditions: T-24
Procedure, shortened: (§2)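 T24 cells exposed to […] for 48 h, washed with ice-cold PBS, then fixed and permeabilized overnight in ice-cold 70% ethanol. RNase A (100 mg/mL) treatment at 37 C for 30 min, then PI staining (1 mg/mL) in the dark at 4 C for 30 min. Flow cytometry gave the percentage of cells in G1, S and G2 phase.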

[5] = Cell cycle arrest in human T24 cells assessed as accumulation at G1 phase at 20 uM after 48 hrs by Rnase A/propidium iodide staining-based flow cytometry (reference value: 34.43%); format: functional; conditions: T-24
[6] = Cell cycle arrest in human T24 cells assessed as reduction in Cyclin E level after 24 hrs by Western blotting analysis; format: functional, cell-based; conditions: T-24; procedure, shortened: as §1
[7] = Induction of apoptosis in human T24 cells assessed as caspase-9 upregulation after 24 hrs by qRT-PCR analysis; format: functional, cell-based; conditions: T-24
Procedure, shortened: (§3)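 T24 cells treated at […] for 24 h before RNA extraction. SYBR Green qRT-PCR with 500 nM primers: 2 min at 50 C, 10 min at 95 C, then 40 cycles of 15 s at 95 C and 1 min at 60 C. Expression by the ΔCt method against actin, normalized to untreated cells; run in triplicate.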

T-24 [8] = assay: Induction of apoptosis in human T24 cells assessed as reduction in cellular volume after 24 hrs by Hoechst 33258 staining-based fluorescence microscopic analysis relative to control; format: functional, cell-based
Procedure, shortened: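 T24 cells on cover slips exposed 24 h at 5, 10 and 20 µM, with untreated cells as control. Fixed in 4% paraformaldehyde for 10 min, washed with PBS and stained with Hoechst 33258 for 5 min. Nuclei were viewed by fluorescence microscopy at 350 nm excitation and 460 nm emission.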

T-24 [9] = assay: Induction of apoptosis in human T24 cells assessed as necrotic cells at 5 to 20 uM after 24 hrs by AO/EB staining-based fluorescence microscopic analysis; format: functional, cell-based
Procedure, shortened: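 T24 cells seeded at 5 × 10^4 cells/mL on cover slips. Medium was replaced with fresh medium containing 10% FBS and compound at 5, 10 or 20 µM for 24 h. Cover slips were inverted onto AO/EB stain and viewed by fluorescence microscopy. Live cells score uniform green, early apoptotic green-yellow, late apoptotic orange, and necrotic orange without condensed chromatin. Untreated cells served as control.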

[10] = Cell cycle arrest in human T24 cells assessed as accumulation at S phase at 5 uM after 48 hrs by Rnase A/propidium iodide staining-based flow cytometry (reference value: 62%); format: functional; conditions: T-24; procedure, shortened: as §2
[11] = Induction of apoptosis in human T24 cells assessed as Bcl2 upregulation after 24 hrs by qRT-PCR analysis; format: functional, cell-based; conditions: T-24; procedure, shortened: as §3
T-24 [12] = assay: Induction of apoptosis in human T24 cells assessed as loss of mitochondrial membrane potential at 5 to 20 uM after 24 hrs by JC-1 staining-based fluorescence microscopic analysis relative to control; format: functional, cell-based
Procedure, shortened: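 T24 cells exposed 24 h at 5, 10 and 20 µM, then given an equal volume of JC-1 staining solution at 37 °C for 20 min and rinsed twice with PBS. Monomer (green, 515–545 nm) and aggregate (red, 570–600 nm) emissions were viewed by fluorescence microscopy. Depolarization was read as a rise in the green/red ratio against untreated control.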

[13] = Induction of apoptosis in human T24 cells assessed as caspase-8 upregulation after 24 hrs by qRT-PCR analysis; format: functional, cell-based; conditions: T-24; procedure, shortened: as §3
T-24 [14] = assay: Induction of apoptosis in human T24 cells assessed as cell budding at 5 to 20 uM after 24 hrs by AO/EB staining-based fluorescence microscopic analysis relative to control; format: functional
T-24 [15] = assay: Induction of apoptosis in human T24 cells assessed as necrotic cells at 5 uM after 24 hrs by annexin-V-FITC/propidium iodide staining-based flow cytometry (reference value: 1.66%); format: functional
[16] = Induction of apoptosis in human T24 cells assessed as caspase-9 upregulation at IC50 after 24 hrs by qRT-PCR analysis relative to control; format: functional, cell-based; conditions: T-24
A549 = assay: Cytotoxicity against human A549 cells after 2 days by MTT assay; format: functional, cell-based; conditions: A549, 48 h
Procedure, shortened: (§4)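 Cells grown in medium with 10% heat-inactivated FBS at 37 C under 5% CO2. Compounds dissolved in medium with 1% DMSO; controls received 1% DMSO. After 2 days, MTT (10 mg/mL) added for 4 h, formazan dissolved in DMSO and absorbance read at 570/630 nm. Survival taken relative to negative control; IC50 by Bliss method (n = 5), at least three independent experiments.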

[17] = Cytotoxicity against human T24 cells after 2 days by MTT assay; format: functional, cell-based; conditions: T-24, 48 h; procedure, shortened: as §4
[18] = Cytotoxicity against human SPCA2 cells after 2 days by MTT assay; format: functional, cell-based; conditions: SPCA2, 48 h; procedure, shortened: as §4
T-24 [19] = assay: Induction of apoptosis in human T24 cells assessed as reduction in Bcl2 protein expression after 6 to 24 hrs by Western blotting analysis; format: functional, cell-based
Procedure, shortened: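 T24 cells exposed at 20 µM for 6, 12 and 24 h, then lysed in ice-cold RIPA with protease and phosphatase inhibitors. Protein was quantified by Bradford, and 30 µg per lane was run on 12% SDS-PAGE and transferred to PVDF. Membranes were blocked 2 h, probed with primary antibody at 4 °C overnight, then HRP secondary (1:2000) for 1 h, with chemiluminescent detection.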

[20] = Cell cycle arrest in human T24 cells assessed as accumulation at S phase at 10 uM after 48 hrs by Rnase A/propidium iodide staining-based flow cytometry (reference value: 62%); format: functional; conditions: T-24; procedure, shortened: as §2
[21] = Induction of apoptosis in human T24 cells assessed as Bax upregulation after 24 hrs by qRT-PCR analysis; format: functional, cell-based; conditions: T-24; procedure, shortened: as §3
[22] = Induction of apoptosis in human T24 cells assessed as cytC upregulation at IC50 after 24 hrs by qRT-PCR analysis relative to control; format: functional, cell-based; conditions: T-24
[23] = Cell cycle arrest in human T24 cells assessed as reduction in CDK2 level after 24 hrs by Western blotting analysis; format: functional, cell-based; conditions: T-24; procedure, shortened: as §1
T-24 [24] = assay: Induction of apoptosis in human T24 cells assessed as early apoptotic cells at 20 uM after 24 hrs by annexin-V-FITC/propidium iodide staining-based flow cytometry (reference value: 2.74%); format: functional
[25] = Cell cycle arrest in human T24 cells assessed as accumulation at G2 phase at 20 uM after 48 hrs by Rnase A/propidium iodide staining-based flow cytometry (reference value: 3.58%); format: functional; conditions: T-24; procedure, shortened: as §2

Structure (SMILES): COc1ccc2c(c1)/C(=N\O)C(c1c[nH]c3ccc(OC)cc13)=N2
- Activity (T-24 [1]): 1.22%
- Activity [2]: Dose-dependent effect
- Activity [3]: Dose-dependent effect
- Activity [4]: 28.4%
- Activity [5]: 66.9%
- Activity [6]: Dose-dependent effect
- Activity [7]: Dose-dependent effect
- Activity (T-24 [8]): Dose-dependent effect
- Activity (T-24 [9]): inactive
- Activity [10]: 51.9%
- Activity [11]: Dose-dependent effect
- Activity (T-24 [12]): Active
- Activity [13]: Dose-dependent effect
- Activity (T-24 [14]): Active
- Activity (T-24 [15]): 1.18%
- fold change (FC) [16]: 27.1
- pIC50 (A549): 5.22
- pIC50 [17]: 5.37
- pIC50 [18]: 5.11
- Activity (T-24 [19]): Dose-dependent effect
- Activity [20]: 37.5%
- Activity [21]: Dose-dependent effect
- fold change (FC) [22]: 8.09
- Activity [23]: Dose-dependent effect
- Activity (T-24 [24]): 32.7%
- Activity [25]: 4.67%
